Most compounds without a hit are left out; they make up all but 2.4% or so of the library.
LGR2 antag = inhibitors of bursicon-induced LGR2 CRE-luciferase signal, primary screen, cell-based, HEK293, CRE-luciferase reporter, bursicon stimulation; Drosophila bursicon receptor LGR2 (rickets); bursicon-stimulated, 4 h; inhibition, % at 9.99 µM; 0.35% of 380,000 active;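 active = drop in luminescence signal, shown as inhibition above about 50% in the replicate tests, limit read from the data, passing the limit was not always enough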;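 note: agonist challenge used bursicon conditioned medium at about half maximal strength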
rRNA inh HTS = reduced GFP signal of wild-type E. coli, primary screen, bacterial rRNA inhibitor project, GFP/RFP fluorescence, OD600, single point; E. coli WT GFP vs humanized-ribosome RFP mutants, 24 h; active compounds read low; DMSO median 0, no signal -100; GFP signal change (wild-type ribosome), % (no concentration beside the values); 1.6% of 350,000 active; AID 720706, 2013;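 active = significant combined selectivity score with lowered wild-type GFP, culture density cut under 30%, mutant RFP and density less affected; inactive = any of these conditions unmet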
EWS-Fli block = EWS/Fli-driven NR0B1 reporter inhibitors, primary screen, A673 cells, NR0B1 luciferase, luminescence, MLPCN library; viability-normalised; 0.67% of 350,000 active; inhibition, % at 12.6 µM;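 active = mean inhibition of at least 50% after viability correction, with every replicate also passing that limit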;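 note: firefly luciferase signal divided by Alamar Blue viability fluorescence both relative to DMSO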
E-selectin induc = E-selectin induction in HUVECs, primary screen, imaging, HUVEC, immunofluorescence imaging, single point; 0.37% of 260,000 active; normalized: neutral wells 0, TNF-alpha wells 100; activation, % at 7.58 µM;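 active = mean E-selectin-positive cell signal at least 10% of the positive control, reached in at least 60% of replicates, without over 20% cell loss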
Target sequence (P16581 whole entry, looked up): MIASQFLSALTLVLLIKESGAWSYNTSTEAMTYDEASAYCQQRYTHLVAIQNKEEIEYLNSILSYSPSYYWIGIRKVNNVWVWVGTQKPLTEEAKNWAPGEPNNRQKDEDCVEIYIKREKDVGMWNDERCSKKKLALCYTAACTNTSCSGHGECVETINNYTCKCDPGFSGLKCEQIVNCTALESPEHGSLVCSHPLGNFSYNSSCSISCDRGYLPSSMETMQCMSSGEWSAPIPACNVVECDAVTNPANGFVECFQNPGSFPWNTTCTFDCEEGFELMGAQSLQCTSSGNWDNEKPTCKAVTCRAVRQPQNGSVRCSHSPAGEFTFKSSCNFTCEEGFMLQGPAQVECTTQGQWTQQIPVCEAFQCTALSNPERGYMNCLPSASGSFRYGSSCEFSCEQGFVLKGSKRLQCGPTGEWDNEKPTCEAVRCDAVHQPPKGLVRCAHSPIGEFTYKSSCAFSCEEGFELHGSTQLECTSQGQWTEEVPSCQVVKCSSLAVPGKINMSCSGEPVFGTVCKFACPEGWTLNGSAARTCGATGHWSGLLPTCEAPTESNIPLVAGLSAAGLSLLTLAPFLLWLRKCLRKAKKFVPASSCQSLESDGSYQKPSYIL
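Assay system: HUVEC, human umbilical vein endothelial cells / Amount: 3,000 HUVEC/well / Controls: TNF-alpha positive control, DMSO neutral control / Compound dosing: single concentration / Medium: EGM-2 over gelatin coat / Evaluation: percent E-selectin-positive cells / Signal: immunofluorescence imaging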
An asterisk follows results filed as active; x = no result given.

SMILES	LGR2 antag	rRNA inh HTS	EWS-Fli block	E-selectin induc
COC(=O)c1c(-c2ccc(SC)cc2)sc2ccc(OC)cc12	-117	-12	-7	0
CO[C@@H]1CC[C@@H]2CCN(C)C(=O)[C@@H](C)[C@H](OC)CN(C)C(=O)c3cccc(C#N)c3OC[C@@H]1O2	45	2	0	0
Cc1ccc2c(c1)c1c(n2CC(O)Cn2c(C)nc3ccccc32)CCCC1 (stereo unspecified)	1	-3	-2	69*
CC(=O)N(C)C[C@@H]1Oc2ncc(-c3cccnc3)cc2C(=O)N([C@H](C)CO)C[C@H]1C	5	0	-7	0
CC(C)C[C@H]1CN([C@@H](Cc2ccc(O)cc2)CN2CCC[C@H]2CN2C(=O)C(=O)NC[C@@H]2Cc2ccccc2)C(=O)C(=O)N1CCc1ccccc1	19	-33	5	1
CC(C)NC(=O)Nc1ccc2c(c1)CC(=O)N([C@@H](C)CO)C[C@@H](C)[C@H](CN(C)S(=O)(=O)c1cn(C)cn1)O2	-9	2	0	6
COc1ccc(S(=O)(=O)Nc2cc3c(cc2C(C)=O)OCO3)cc1	-4	-17	55*	x
COc1ccc(NC(=O)COC(=O)Cc2coc3cc(OC)ccc23)c(OC)c1	-12	-34*	-9	-2
C[C@@H]1CN([C@H](C)CO)C(=O)c2cc(C#CC(C)(C)O)cnc2O[C@H]1CN(C)C(=O)CC1CC1	14	6	-9	0
COc1ccccc1N1CCN(C(=O)CSc2nc3ccccc3[nH]2)CC1	-16	-41*	-3	x
O=S(=O)(/C=C/c1ccccc1)N1CCc2ccccc2C1	1	6	5	0
O=C(NCc1ccccc1)c1csc(-c2cccnc2)n1	2	-37*	-15	16
COc1ccc(CNc2ncnc3c2[nH]c2cc(OC)c(OC)cc23)cc1	2	-58	-16	67*
CC(C)NC(=O)Nc1cccc2c1O[C@@H](CN(C)Cc1ccc(Cl)c(Cl)c1)[C@H](C)CN([C@@H](C)CO)C2=O	-20	-15	17	-22
C[C@H](CO)N1C[C@H](C)[C@@H](CN(C)Cc2ccc(Oc3ccccc3)cc2)Oc2ccc(NC(=O)NC3CCCCC3)cc2C1=O	-3	11	10	1
COC(=O)c1ccc2nc(NC(=O)C(C)(C)C)sc2c1	64*	-2	54*	x
Nc1ccc(N=Nc2ccccc2O)c(N)c1	-122	-40*	-72	0
Cc1ccc(S(=O)(=O)Nc2ccc3c(c2)CC(=O)N([C@H](C)CO)C[C@H](C)[C@H](CN(C)S(=O)(=O)c2c(C)noc2C)O3)cc1	5	0	-9	0
CCOC(=O)CSc1nc(C)c2cc(C)c(C)cc2n1	x	x	4	5
COc1ccc2c3c(n(C)c2c1)[C@@H](CO)N(C(=O)Nc1ccc(F)cc1)CC31CN(C(=O)NC2CCCC2)C1	14	-5	-1	0
COc1ccccc1NCC(=O)NNC(C)C(=O)Nc1cccc(Cl)c1 (stereo unspecified)	-10	-32*	-16	0
COc1cccc(/C=N/NC(=O)C(C)n2nc(C)c([N+](=O)[O-])c2C)c1O (stereo unspecified)	-2	-22*	6	0
COc1ccc(C(=O)Nc2cc(C)c(NC(=O)c3ccccn3)cn2)cc1	-56	-1	-107	x
Cc1cc(C(=O)CSc2nc3ccccc3[nH]2)c(C)n1C	x	x	x	0
O=C1C=C(c2ccc3ncccc3c2)C[C@@H](c2ccc3c(c2)OCO3)C1	2	7	63*	1
SMILES	LGR2 antag	rRNA inh HTS	EWS-Fli block	E-selectin induc
O=C(O)CCn1c(SCCc2ccccc2)nc2ccccc21	x	x	1	x
O=C(Nc1nnc(-c2ccncc2)o1)c1ccccc1	-7	-35*	3	x
Cc1ccc(C)c(S(=O)(=O)N2CCN(C(=O)CCNC(=O)c3ccc(Br)cc3)CC2)c1	3	-26	-2	1
Oc1c(Br)cc(Br)cc1CNc1cccc2cccnc12	-4	-22*	11	0
CCC(=O)N1CC(=O)N2[C@@H](CO)[C@H](c3ccc(C#CCc4ccccc4)cc3)[C@@H]2C1	-20	1	x	0
COc1ccc(OC)c(Nc2c3c(nc4ccccc24)CCC3)c1	-19	7	57*	3
COc1ccc(-n2c(=O)c3c4c(sc3n3c(=S)[nH]nc23)CCC4)cc1	-9	-25*	-10	-1
N/C(=N\OC(=O)c1ccc(Cl)cc1[N+](=O)[O-])c1ccccn1	-3	-34	-45	x
COc1cccc(CC(=O)Nc2nc(-c3cc(OC)ccc3OC)cs2)c1	1	-24*	-18	3
COCC#Cc1cnc2c(c1)C(=O)N([C@@H](C)CO)C[C@H](C)[C@@H](CN(C)S(=O)(=O)c1cn(C)cn1)O2	-3	0	2	0

High-throughput results: PubChem, Broad Institute
